# Key:
# [1] = Cytotoxicity against human TE1 cells assessed as growth inhibition after 72 hrs by CCK8 assay; type: functional, cell-based, TE-1; conditions: Homo sapiens, TE-1, 72 h; read-out: IC50
# In short: (§1)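 Exponentially growing cells were trypsinized and seeded at 2 × 10^4 cells/mL (100 µL/well). After 24 h, medium was replaced with compound at 0.5–256 µM (twofold steps). Plates were incubated 72 h at 37 °C, 5% CO2, then with CCK-8 for 4 h. A450 was read. Three independent runs; IC50 given as mean and SD.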
# [2] = Cytotoxicity against human MCF7 cells assessed as growth inhibition after 72 hrs by CCK8 assay; type: functional, cell-based; conditions: Homo sapiens, MCF7, 72 h; read-out: IC50; in short: as §1
# [3] = Cytotoxicity against human SW780 cells assessed as growth inhibition after 72 hrs by CCK8 assay; type: functional, cell-based; conditions: Homo sapiens, SW780, 72 h; read-out: IC50; in short: as §1
# [4] = Cytotoxicity against human MGC803 cells assessed as growth inhibition after 72 hrs by CCK8 assay; type: functional, cell-based, MGC-803; conditions: Homo sapiens, MGC-803, 72 h; read-out: IC50; in short: as §1
# [5] = Cytotoxicity against human HL-7702 cells assessed as growth inhibition after 72 hrs by CCK8 assay; type: toxicity, cell-based, L02; conditions: human, HL-7702 cells; in short: as §1
# [6] = Cytotoxicity against human GES-1 cells assessed as growth inhibition after 72 hrs by CCK8 assay; type: toxicity, cell-based, GES1; conditions: human, GES-1 cells; in short: as §1
SMILES,IC50 [1] [µM],IC50 [2] [µM],IC50 [3] [µM],IC50 [4] [µM],IC50 at 72 h [5] [µM],IC50 at 72 h [6] [µM]
CC(C)(C)OC(=O)N1CCN(C(=O)Cn2cc(CN3C(=O)C(=O)c4c(Cl)ccc(Cl)c43)nn2)CC1,39.2,46.9,> 128,22,42,84.2
O=C1C(=O)N(Cc2cn(CC(=O)N3CCCCC3)nn2)c2c(Cl)ccc(Cl)c21,40.6,34.6,29.7,18.7,39.3,50.7
O=C1C(=O)N(Cc2cn(CC(=O)N3CCCC3)nn2)c2c(Cl)ccc(Cl)c21,51.6,62.4,48.2,14.8,> 128,88.7
O=C1C(=O)N(Cc2cn(CC(=O)N3CCOCC3)nn2)c2c(Cl)ccc(Cl)c21,119,146,113,51.7,> 128,> 128

# From ChEMBL document CHEMBL3875153, “Design and synthesis of isatin/triazole conjugates that induce apoptosis and inhibit migration of MGC-803 cells” (Eur J Med Chem, 2016)
